# Reference: ChEMBL document CHEMBL3603821, “Optimization of N-aryl-6-methoxy-1,2,3,4-tetrahydroquinolines as tubulin polymerization inhibitors” (Bioorg Med Chem, 2015)
# How the values were obtained:
# A549 = experiment: Antiproliferative activity against human A549 cells assessed as cell growth inhibition by SRB assay; format: functional
# Summary of the method: (§1)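 SRB assay in a human tumor cell line panel (A-549 lung, KB nasopharyngeal, P-glycoprotein-overexpressing KBvin, DU145 prostate).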
# DU-145 = experiment: Antiproliferative activity against human DU145 cells assessed as cell growth inhibition by SRB assay; format: functional; summary of the method: as §1
# KB = experiment: Antiproliferative activity against human KB cells assessed as cell growth inhibition by SRB assay; format: functional
# [1] = Antiproliferative activity against human vincristine-resistant KBVIN cells expressing P-glycoprotein assessed as cell growth inhibition by SRB assay; format: functional; summary of the method: as §1
# Tubulin (Homo sapiens) [2] = target: T1, Tubulin (Homo sapiens) (UniProt P68371+Q9H4B7+P0DPH7+P68366+Q13509+Q71U36+P04350+Q3ZCM7+P07437+P68363+Q9BQE3+Q6PEY2+Q13885+Q9BVA1+Q9BUF5); experiment: Displacement of [3H]-colchicine from tubulin (unknown origin) at 1 uM after 10 mins; format: protein-complex assay
# Summary of the method: (§2)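 Radioligand binding competition: 1.0 μM tubulin incubated with 5.0 μM [3H]colchicine plus inhibitor at 5.0 or 1.0 μM for 10 min at 37 °C. At that point control binding is about 40–60% of maximum. Result is percent inhibition of colchicine binding ± SD.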
# Tubulin (Homo sapiens) [3] = target: T1, Tubulin (Homo sapiens); experiment: Displacement of [3H]-colchicine from tubulin (unknown origin) at 5 uM after 10 mins; format: protein-complex assay; summary of the method: as §2
# [4] = Aqueous solubility of the compound at pH 7.4 by HPLC-UV method; format: physicochemical; settings: buffer
# [5] = Octanol/water partition coefficient, log P of the compound after 24 hrs by HPLC analysis; format: physicochemical
# Summary of the method: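 Log P measured at pH 7.4 with HPLC-UV on a C18 column (4.6 × 150 mm, 5 μm). Eluent MeOH/water 80:20 containing 0.04% ammonium acetate, run at 0.8 mL/min, with detection at 254 nm. Value given as mean ± SD of three separate experiments.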
# Tubulin = experiment: Inhibition of tubulin (unknown origin) assembly pre-incubated for 15 mins before GTP addition measured after 20 mins by turbidimetry; format: protein-complex assay, Homo sapiens
SMILES,GI50 (A549) [nM],GI50 (DU-145) [nM],GI50 (KB) [nM],GI50 [1] [nM],inhibition (Tubulin (Homo sapiens) [2]) [%],inhibition (Tubulin (Homo sapiens) [3]) [%],solubility [4] [µg/mL],logP [5],IC50 (Tubulin) [nM]
COc1ccc2c(c1)CCCN2c1nc(F)nc2[nH]cnc12,23600,25500,> 33000,27100,,,,,
COc1ccc2c(c1)CCCN2c1nc(NC2CC2)nc2ccccc12,16,16,13,,56,89,2.55,4.13,1300
COc1ccc2c(c1)CCCN2c1nc(OC)nc2ccccc12,24,21,26,30,,,,,
COc1ccc2c(c1)CCCN2c1ncnc2[nH]cnc12,> 35000,> 35000,> 35000,> 35000,,,,,
COc1ccc2c(c1)CCCN2c1nc(N(C)C)nc2ccccc12,170,150,140,200,,,,,
COc1ccc2c(c1)CCCN2c1ccnc2ccccc12,200,180,160,180,,,,,
COc1ccc(/C=C\c2cc(OC)c(OC)c(OC)c2)cc1O [COMBRETASTATIN A4],84.1,,3.6,1.2,,,,,
COc1ccc2c(c1)CCCN2c1nc(N)nc2[nH]cnc12,19400,18000,17500,18900,,,,,
CC(=O)O[C@H]1C(=O)[C@@]2(C)[C@H]([C@H](OC(=O)c3ccccc3)[C@]3(O)C[C@H](OC(=O)[C@H](O)[C@@H](NC(=O)c4ccccc4)c4ccccc4)C(C)=C1C3(C)C)[C@]1(OC(C)=O)CO[C@@H]1C[C@@H]2O [PACLITAXEL],7.6,6,6.4,1210,,,,,
COc1ccc2c(c1)CCCN2c1nc(NC2CCCC2)nc2ccccc12,1340,1290,1190,1420,,29,,,5700
COc1ccc2c(c1)CCCN2c1nc(NCCCO)nc2ccccc12,16,20,18,19,49,78,75.6,3.43,850
COc1ccc2c(c1)CCCN2c1nccc2ccccc12,2080,1470,1720,1640,,37,,,2600
COc1ccc2c(c1)CCCN2c1cccc2cccnc12,12100,12800,16200,8710,,,,,> 20000
COc1ccc2c(c1)CCCN2c1ncnc2ccccc12,18,,14,19,69,91,,,1300
COc1ccc2c(c1)CCCN2c1cncc2ccccc12,1950,920,1480,1540,,39,,,3300
